# Assay results from ChEMBL document CHEMBL3046087, “Aminomethylphosphonic acid accumulation in plant species treated with glyphosate” (J Agric Food Chem, 2008).
# How the values were obtained:
# Lolium multiflorum [1] = assay: Induction of shikimate accumulation in Lolium multiflorum (Italian ryegrass) at growth inhibition I50 level rate measured 7 days post treatment (reference value: 904 ug/g tissue); format: functional
# How it was run: (§1)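 Plants were sprayed in the greenhouse at each species' I50 rate, with Tween 20 controls. Shoots were harvested at 7 DAT and rinsed free of surface glyphosate. Shikimic acid was measured by HPLC on a C18 column after 0.45 µm filtration, with 100 µL injected, isocratic 98% H2O (pH 3.0)/2% MeOH, at 1 mL flow.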
# Zea mays [2] = assay: Induction of shikimate accumulation in non glyphosate-resistant Zea mays (maize) at growth inhibition I50 level rate measured 7 days post treatment (reference value: 161 ug/g tissue); format: functional
# Zea mays [3] = assay: Induction of shikimate accumulation in glyphosate-resistant Zea mays (maize) at growth inhibition I50 level rate measured 7 days post treatment (reference value: 241 ug/g tissue); format: functional; how it was run: as §1
# Abutilon theophrasti [4] = assay: Induction of shikimate accumulation in Abutilon theophrasti (velvetleaf) at growth inhibition I50 level rate measured 7 days post treatment (reference value: 2 ug/g tissue); format: functional; how it was run: as §1
# Erigeron canadensis [5] = assay: Induction of shikimate accumulation in Conyza canadensis (horseweed) at growth inhibition I50 level rate measured 7 days post treatment (reference value: 251 ug/g tissue); format: functional; how it was run: as §1
# [6] = system: Pueraria montana var. lobata; assay: Induction of shikimate accumulation in Pueraria montana var. lobata ( kudzu) at growth inhibition I50 level rate measured 7 days post treatment (reference value: 188 ug/g tissue); format: functional; how it was run: as §1
# Desmanthus illinoensis [7] = assay: Induction of shikimate accumulation in Desmanthus illinoensis (Illinois bundleflower) at growth inhibition I50 level rate measured 7 days post treatment (reference value: 21 ug/g tissue); format: functional
# Senna occidentalis [8] = assay: Induction of shikimate accumulation in Senna occidentalis (coffee senna) at growth inhibition I50 level rate measured 7 days post treatment (reference value: 277 ug/g tissue); format: functional; how it was run: as §1
# Sesbania herbacea [9] = assay: Induction of shikimate accumulation in Sesbania herbacea at growth inhibition I50 level rate measured 7 days post treatment (reference value: 266 ug/g tissue); format: functional; how it was run: as §1
# Senna obtusifolia [10] = assay: Induction of shikimate accumulation in Senna obtusifolia (sicklepod) at growth inhibition I50 level rate measured 7 days post treatment (reference value: 348 ug/g tissue); format: functional; how it was run: as §1
# Glycine max [11] = assay: Induction of shikimate accumulation in glyphosate-resistant Glycine max (soybean) at growth inhibition I50 level rate measured 7 days post treatment (reference value: 65 ug/g tissue); format: functional; how it was run: as §1
# Glycine max [12] = assay: Induction of shikimate accumulation in non glyphosate-resistant Glycine max (soybean) at growth inhibition I50 level rate measured 7 days post treatment (reference value: 27 ug/g tissue); format: functional; how it was run: as §1
# Vigna unguiculata [13] = assay: Induction of shikimate accumulation in Vigna unguiculata (cowpea) at growth inhibition I50 level rate measured 7 days post treatment (reference value: 64 ug/g tissue); format: functional; how it was run: as §1
# Erigeron canadensis [14] = assay: Ratio of compound to AMPA level in Conyza canadensis (horseweed) at growth inhibition I50 level rate measured 7 days post treatment; format: organism-based; details: in vivo, 168 h
# How it was run: (§2)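 Greenhouse plants (28/22 °C, 13 h photoperiod) were sprayed at each species' I50 rate with Tween 20 controls. Shoots were clipped 7 DAT and washed free of surface herbicide. Pooled ground tissue (1 g) was extracted twice with water under sonication. Extracts were derivatized with heptafluorobutanol/trifluoroacetic anhydride (90 °C, 1 h). Glyphosate and AMPA were quantified by GC-MS against derivatized standard curves, in duplicate.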
# [15] = system: Pueraria montana var. lobata; assay: Ratio of compound to AMPA level in Pueraria montana var. lobata ( kudzu) at growth inhibition I50 level rate measured 7 days post treatment; format: organism-based; details: in vivo, 168 h; how it was run: as §2
# Senna occidentalis [16] = assay: Ratio of compound to AMPA level in Senna occidentalis (coffee senna) at growth inhibition I50 level rate measured 7 days post treatment; format: organism-based; details: in vivo, 168 h; how it was run: as §2
# Desmanthus illinoensis [17] = assay: Ratio of compound to AMPA level in Desmanthus illinoensis (Illinois bundleflower) at growth inhibition I50 level rate measured 7 days post treatment; format: organism-based; details: in vivo, 168 h; how it was run: as §2
# Senna obtusifolia [18] = assay: Ratio of compound to AMPA level in Senna obtusifolia (sicklepod) at growth inhibition I50 level rate measured 7 days post treatment; format: organism-based; details: in vivo, 168 h; how it was run: as §2
# Glycine max [19] = assay: Ratio of compound to AMPA level in non glyphosate-resistant Glycine max (soybean) at growth inhibition I50 level rate measured 7 days post treatment; format: organism-based; details: in vivo, 168 h; how it was run: as §2
# Vigna unguiculata [20] = assay: Ratio of compound to AMPA level in Vigna unguiculata (cowpea) at growth inhibition I50 level rate measured 7 days post treatment; format: organism-based; details: in vivo, 168 h; how it was run: as §2
# Glycine max [21] = assay: Ratio of compound to AMPA level in glyphosate-resistant Glycine max (soybean) at growth inhibition I50 level rate measured 7 days post treatment; format: organism-based; details: in vivo, 168 h; how it was run: as §2
# Zea mays [22] = assay: Drug level in non glyphosate-resistant Zea mays (maize) assessed as AMPA level at growth inhibition I50 level rate measured 7 days post treatment; format: organism-based; details: in vivo, 168 h, BLD = below limit of detection
# How it was run: (§3)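 Greenhouse plants (28/22 °C, 13 h photoperiod) were sprayed with glyphosate at each species' I50 rate, with Tween 20-treated controls. Shoots were cut at 7 DAT and rinsed to remove surface herbicide. Pooled ground tissue (1 g) was water-extracted twice with sonication, acidified, and washed with methylene chloride. Extracts were derivatized with heptafluorobutanol/TFAA (90 °C, 1 h) and measured by GC-MS against derivatized standards, in duplicate.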
# Lolium multiflorum [23] = assay: Drug level in Lolium multiflorum (Italian ryegrass) assessed as AMPA level at growth inhibition I50 level rate measured 7 days post treatment; format: organism-based; details: in vivo, 168 h, BLD = below limit of detection; how it was run: as §3
# Erigeron canadensis [24] = assay: Drug level in Conyza canadensis (horseweed) assessed as AMPA level at growth inhibition I50 level rate measured 7 days post treatment; format: organism-based; details: in vivo, 168 h; how it was run: as §3
# Zea mays [25] = assay: Drug level in glyphosate-resistant Zea mays (maize) assessed as AMPA level at growth inhibition I50 level rate measured 7 days post treatment; format: organism-based; details: in vivo, 168 h, BLD = below limit of detection; how it was run: as §3
# Abutilon theophrasti [26] = assay: Drug level in Abutilon theophrasti (velvetleaf) assessed as AMPA level at growth inhibition I50 level rate measured 7 days post treatment; format: organism-based; details: in vivo, 168 h, BLD = below limit of detection; how it was run: as §3
# [27] = system: Pueraria montana var. lobata; assay: Drug level in Pueraria montana var. lobata ( kudzu) assessed as AMPA level at growth inhibition I50 level rate measured 7 days post treatment; format: organism-based; details: in vivo, 168 h; how it was run: as §3
# Desmanthus illinoensis [28] = assay: Drug level in Desmanthus illinoensis (Illinois bundleflower) assessed as AMPA level at growth inhibition I50 level rate measured 7 days post treatment; format: organism-based; details: in vivo, 168 h; how it was run: as §3
# Sesbania herbacea [29] = assay: Drug level in Sesbania herbacea assessed as AMPA level at growth inhibition I50 level rate measured 7 days post treatment; format: organism-based; details: in vivo, 168 h, BLD = below limit of detection; how it was run: as §3
# Senna obtusifolia [30] = assay: Drug level in Senna obtusifolia (sicklepod) assessed as AMPA level at growth inhibition I50 level rate measured 7 days post treatment; format: organism-based; details: in vivo, 168 h; how it was run: as §3
smiles,measurement,setting,value
O=C(O)CNCP(=O)(O)O [GLYPHOSATE],Activity,Lolium multiflorum [1],6701 µg/g
same,Activity,Zea mays [2],149 µg/g
same,Activity,Zea mays [3],245 µg/g
same,Activity,Abutilon theophrasti [4],159 µg/g
same,Activity,Erigeron canadensis [5],9101 µg/g
same,Activity,[6],8915 µg/g
same,Activity,Desmanthus illinoensis [7],668 µg/g
same,Activity,Senna occidentalis [8],686 µg/g
same,Activity,Sesbania herbacea [9],6828 µg/g
same,Activity,Senna obtusifolia [10],1092 µg/g
same,Activity,Glycine max [11],53 µg/g
same,Activity,Glycine max [12],15251 µg/g
same,Activity,Vigna unguiculata [13],16530 µg/g
same,Ratio,Erigeron canadensis [14],84
same,Ratio,[15],19
same,Ratio,Senna occidentalis [16],21
same,Ratio,Desmanthus illinoensis [17],2
same,Ratio,Senna obtusifolia [18],4
same,Ratio,Glycine max [19],38
same,Ratio,Vigna unguiculata [20],6
same,Ratio,Glycine max [21],49
same,Drug uptake,Zea mays [22],BLD
same,Drug uptake,Lolium multiflorum [23],BLD
same,Drug uptake,Erigeron canadensis [24],314 ng/g
same,Drug uptake,Zea mays [25],BLD
same,Drug uptake,Abutilon theophrasti [26],BLD
same,Drug uptake,[27],297 ng/g
same,Drug uptake,Desmanthus illinoensis [28],1513 ng/g
same,Drug uptake,Sesbania herbacea [29],BLD
same,Drug uptake,Senna obtusifolia [30],1834 ng/g
